Results published in ChEMBL document CHEMBL1133663, “Synthesis and biological evaluation of 3,4-diaryloxazolones: A new class of orally active cyclooxygenase-2 inhibitors” (J Med Chem, 2000).

What was measured:
Rattus norvegicus [1] = test: In vivo inhibition of adjuvant arthritis in rats; type: functional
Rattus norvegicus [2] = test: Inhibition of carrageenan paw edema in rats; type: functional
In short: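 Fasted male Wistar rats (150-175 g, 6/group) dosed orally in 0.5% methyl cellulose/0.1% Tween (10 mL/kg). One hour later, 0.1 mL 1% carrageenan in saline was given subcutaneously into the left hind paw.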

[3] = biological target: Prostaglandin G/H synthase 1 (Homo sapiens, UniProt P23219)
Rattus norvegicus [4] = test: In vivo inhibition of carrageenan-induced hyperalgesia in rats; type: functional
In short: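 Fasted male Wistar rats (200-230 g) given oral drug, then 0.1 mL 1% carrageenan into the left hind paw 1 h later. At 5 h, walking difficulty was scored 0-2 by a blinded observer. Percentage inhibition was taken against vehicle, and ED50 was found by linear regression over four doses (6-8 rats/group).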

Rattus norvegicus [5] = test: Effect on perforated ulcers(PU) at the dose of 100 mg/kg.; type: functional
In short: (§1)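 Male Wistar rats (150-175 g), fed freely, 10/group, dosed orally once daily for 4 consecutive days in 0.5% methyl cellulose/0.1% Tween. Anaesthetised 24 h after last dose; cardiac blood taken for hemoglobin. Whole intestine opened and scored macroscopically for perforated and nonperforated ulcers (index 0-3); value is ulcer score per incidence (% animals with ulcers).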

Rattus norvegicus [6] = test: In vivo inhibition of pyresis in rats; type: functional
In short: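 Male Wistar rats (180-200 g, 6/group) were injected subcutaneously with 15% yeast extract in saline ([…]) and fasted overnight. Next morning rectal temperature was taken, and oral dosing followed 1 h later. Temperature was recorded hourly for 5 h.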

Rattus norvegicus [7] = test: Effect on non perforated ulcers(NPU) at the dose of 100 mg/kg.; type: functional; in short: as §1
Rattus norvegicus [8] = test: In vivo inhibition of carrageenan-induced air pouch in rats; type: functional
In short: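 Air pouch made in fasted male Wistar rats (150-175 g, 6/group) by injecting 20 mL air subcutaneously on the back on day 0. Oral gavage on day 3, then 5 mL 0.4% carrageenan into the pouch 1 h later.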

Rattus norvegicus [9] = species: Rattus norvegicus; test: Hemoglobin levels in the different assays ranged from 11.5-14.7 g/dl.; type: functional
Rattus norvegicus [10] = test: Effect on perforated ulcers(PU) at the dose of 10 mg/kg.; type: functional; in short: as §1
Rattus norvegicus [11] = test: Effect on non perforated ulcers(NPU) at the dose of 10 mg/kg.; type: functional; in short: as §1

Prostaglandin G/H synthase 1, sequence (P23219 whole entry): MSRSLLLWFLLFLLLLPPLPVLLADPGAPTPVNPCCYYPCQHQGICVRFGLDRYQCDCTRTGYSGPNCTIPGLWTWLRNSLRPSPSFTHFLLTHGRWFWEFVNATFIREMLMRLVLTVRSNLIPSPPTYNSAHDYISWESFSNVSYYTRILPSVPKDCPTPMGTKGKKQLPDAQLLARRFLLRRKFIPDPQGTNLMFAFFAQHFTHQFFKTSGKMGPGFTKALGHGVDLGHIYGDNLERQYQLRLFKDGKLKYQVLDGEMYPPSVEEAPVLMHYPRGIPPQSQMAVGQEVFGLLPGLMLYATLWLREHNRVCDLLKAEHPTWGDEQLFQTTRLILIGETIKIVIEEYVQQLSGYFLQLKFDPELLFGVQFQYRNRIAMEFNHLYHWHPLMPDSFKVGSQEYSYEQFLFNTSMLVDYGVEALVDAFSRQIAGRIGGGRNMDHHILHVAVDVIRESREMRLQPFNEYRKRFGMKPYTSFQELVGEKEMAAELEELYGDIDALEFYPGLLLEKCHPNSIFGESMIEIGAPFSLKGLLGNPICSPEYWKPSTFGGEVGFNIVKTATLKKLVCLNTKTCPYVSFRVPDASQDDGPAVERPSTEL

Row | SMILES | IC50 [3] | ED50 (Rattus norvegicus [1]) | ED35 (Rattus norvegicus [2]) | ED50 (Rattus norvegicus [4]) | Ulcer score (Rattus norvegicus [5]) | ED50 (Rattus norvegicus [6]) | Ulcer score (Rattus norvegicus [7]) | ED35 (Rattus norvegicus [8]) | Hgb levels (Rattus norvegicus [9]) | Ulcer score (Rattus norvegicus [10]) | Ulcer score (Rattus norvegicus [11])
1 | NS(=O)(=O)c1ccc(-c2coc(=O)n2-c2ccccc2)cc1 | 24.4 µM | 0.15 mg/kg | 0.4 mg/kg | 1.1 mg/kg | 0 | 0.5 mg/kg | 0 | 1.2 mg/kg | 14.8 g/dL |  | 
2 | NS(=O)(=O)c1ccc(-c2coc(=O)n2C2CCCCC2)cc1 | > 100 µM |  |  |  |  |  |  |  |  |  | 
3 | Cc1ccc(-n2c(-c3ccc(S(N)(=O)=O)cc3)coc2=O)cc1 | 10.9 µM | 0.34 mg/kg | 0.7 mg/kg | 3.8 mg/kg | 0 | 3.3 mg/kg | 0 | 1.7 mg/kg | 12.9 g/dL |  | 
4 | Cc1ccc(-c2cc(C(F)(F)F)nn2-c2ccc(S(N)(=O)=O)cc2)cc1 [CELECOXIB] |  | 0.5 mg/kg | 1.1 mg/kg | 6.2 mg/kg | 0 | 0.6 mg/kg | 0 | 3 mg/kg | 13.2 g/dL |  | 
5 | Cc1ccc(-n2c(-c3ccc(S(N)(=O)=O)cc3)c(C)oc2=O)cc1 | 43.5 µM |  | 2.6 mg/kg |  |  |  |  |  |  |  | 
6 | Cc1oc(=O)n(-c2ccc(Cl)c(Cl)c2)c1-c1ccc(S(N)(=O)=O)cc1 | 8.7 µM | 1.6 mg/kg | 4.4 mg/kg | 3 mg/kg | 0 | 8.7 mg/kg | 0 | 0.85 mg/kg | 14.6 g/dL |  | 
7 | CS(=O)(=O)c1ccc(-c2coc(=O)n2-c2ccc(F)cc2F)cc1 | 6.94 µM | 2.5 mg/kg | 1.4 mg/kg | 21 mg/kg |  |  |  |  |  |  | 
8 | NS(=O)(=O)c1ccc(-c2coc(=O)n2-c2ccc(F)cc2)cc1 | 13.2 µM | 0.6 mg/kg | 2 mg/kg | 3.9 mg/kg | 0 | 2.4 mg/kg | 0 | 0.4 mg/kg | 12.6 g/dL |  | 
9 | Cc1cccc(-n2c(-c3ccc(S(N)(=O)=O)cc3)coc2=O)c1 | 6.6 µM | 0.6 mg/kg | 0.9 mg/kg | 7.2 mg/kg | 0 | 1.8 mg/kg | 0 | 0.47 mg/kg | 12.8 g/dL |  | 
10 | NS(=O)(=O)c1ccc(-c2coc(=O)n2-c2ccccc2F)cc1 | 27.9 µM | 0.27 mg/kg | 1.7 mg/kg | 2.7 mg/kg | 0 | 1.2 mg/kg | 0 | 1.6 mg/kg | 11.6 g/dL |  | 
11 | Cc1oc(=O)n(-c2ccc(F)cc2)c1-c1ccc(S(N)(=O)=O)cc1 | 45.8 µM | 3 mg/kg | 1.1 mg/kg | 14 mg/kg |  |  |  |  |  |  | 
12 | CS(=O)(=O)c1ccc(-c2coc(=O)n2-c2ccc(C(F)(F)F)cc2)cc1 | > 100 µM |  |  |  |  |  |  |  |  |  | 
13 | NS(=O)(=O)c1ccc(-c2coc(=O)n2-c2ccc(C(F)(F)F)cc2)cc1 | > 100 µM | 1 mg/kg | 2.4 mg/kg | 8.1 mg/kg | 0 | 11 mg/kg | 0 | 2.6 mg/kg | 11.5 g/dL |  | 
14 | NS(=O)(=O)c1ccc(-c2coc(=O)n2-c2ccc(Cl)cc2)cc1 | 7 µM | 0.2 mg/kg | 1.6 mg/kg | 0.5 mg/kg | 3 | 2.3 mg/kg | 2.1 | 1.2 mg/kg | 12.5 g/dL |  | 
15 | COc1ccc2c(c1)c(CC(=O)O)c(C)n2C(=O)c1ccc(Cl)cc1 [INDOMETHACIN] |  | 0.22 mg/kg | 1 mg/kg | 1.2 mg/kg |  | 1.5 mg/kg |  | 2 mg/kg | 5.7 g/dL | 280 | 300
16 | COc1ccc2cc([C@H](C)C(=O)O)ccc2c1 [NAPROXEN] |  | 6.1 mg/kg | 0.45 mg/kg | 5.2 mg/kg |  | 0.8 mg/kg |  | 1.4 mg/kg | 7.5 g/dL |  | 

The next lines start with results.

Row | IC50 [3] | SMILES | ED50 (Rattus norvegicus [1]) | ED35 (Rattus norvegicus [2]) | ED50 (Rattus norvegicus [4]) | Ulcer score (Rattus norvegicus [5]) | ED50 (Rattus norvegicus [6]) | Ulcer score (Rattus norvegicus [7]) | ED35 (Rattus norvegicus [8]) | Hgb levels (Rattus norvegicus [9]) | Ulcer score (Rattus norvegicus [10]) | Ulcer score (Rattus norvegicus [11])
17 | 5.1 µM | CS(=O)(=O)c1ccc(-c2coc(=O)n2-c2ccc(F)cc2)cc1 | 2.8 mg/kg | 0.6 mg/kg | 2.5 mg/kg |  |  |  |  |  |  | 
18 | 5.1 µM | COc1ccc(-n2c(-c3ccc(S(N)(=O)=O)cc3)coc2=O)cc1F |  | 3 mg/kg |  |  |  |  |  |  |  | 
19 | 10.8 µM | NS(=O)(=O)c1ccc(-c2coc(=O)n2-c2cccc(Cl)c2)cc1 |  | 1.3 mg/kg |  |  |  |  |  |  |  | 
20 | 11.6 µM | Cc1ccc(-n2c(-c3ccc(S(C)(=O)=O)cc3)coc2=O)cc1 |  |  |  |  |  |  |  |  |  | 
21 | 5.8 µM | COc1ccc(-n2c(-c3ccc(S(N)(=O)=O)cc3)coc2=O)cc1Cl |  | 2.4 mg/kg |  |  |  |  |  |  |  | 
22 | 1.5 µM | NS(=O)(=O)c1ccc(-c2coc(=O)n2-c2ccc(Cl)c(Cl)c2)cc1 |  |  |  |  |  |  |  |  |  | 
23 | 16.9 µM | Cc1cccc(-n2c(-c3ccc(S(N)(=O)=O)cc3)c(C)oc2=O)c1 |  |  |  |  |  |  |  |  |  | 
24 | > 100 µM | NS(=O)(=O)c1ccc(-c2coc(=O)n2-c2ccc(C(=O)O)cc2)cc1 |  |  |  |  |  |  |  |  |  | 
25 | 49.3 µM | Cc1oc(=O)n(-c2ccccc2)c1-c1ccc(S(N)(=O)=O)cc1 | > 3 mg/kg | 1.7 mg/kg | 7.7 mg/kg |  |  |  |  |  |  | 
26 | 15.3 µM | NS(=O)(=O)c1ccc(-c2coc(=O)n2-c2ccc(F)cc2F)cc1 |  |  |  |  |  |  |  |  |  | 
27 | 37.1 µM | NS(=O)(=O)c1ccc(-c2coc(=O)n2-c2cccc3ccccc23)cc1 |  |  |  |  |  |  |  |  |  | 
28 | 29 µM | Cc1ccccc1-n1c(-c2ccc(S(N)(=O)=O)cc2)coc1=O |  |  |  |  |  |  |  |  |  | 
29 | 10.4 µM | CCc1ccc(-n2c(-c3ccc(S(N)(=O)=O)cc3)coc2=O)cc1 |  |  |  |  |  |  |  |  |  | 
30 | 42.4 µM | CCc1ccc(-n2c(-c3ccc(S(C)(=O)=O)cc3)coc2=O)cc1 |  |  |  |  |  |  |  |  |  | 
31 | > 100 µM | NS(=O)(=O)c1ccc(-c2coc(=O)n2-c2cccc(C(=O)O)c2)cc1 |  |  |  |  |  |  |  |  |  | 
32 | 35.4 µM | NS(=O)(=O)c1ccc(-c2coc(=O)n2-c2ccccc2Cl)cc1 |  |  |  |  |  |  |  |  |  | 
33 | 13.4 µM | CS(=O)(=O)c1ccc(-c2coc(=O)n2-c2ccccc2F)cc1 | > 3 mg/kg | 2.4 mg/kg | 32 mg/kg |  |  |  |  |  |  | 
34 | 33.6 µM | CS(=O)(=O)c1ccc(-c2coc(=O)n2-c2ccccc2)cc1 |  |  |  |  |  |  |  |  |  | 
35 | 0.9 µM | COc1ccc(-n2c(-c3ccc(S(N)(=O)=O)cc3)coc2=O)cc1 |  |  |  |  |  |  |  |  |  | 
36 | 13.6 µM | CS(=O)(=O)c1ccc(-c2coc(=O)n2-c2ccc(Cl)cc2)cc1 |  | 10 mg/kg |  |  |  |  |  |  |  | 
